For data set [1], the target named is T1, Receptor-interacting serine/threonine-protein kinase 1 (Homo sapiens, UniProt Q13546).
T1 sequence (Q13546 whole entry): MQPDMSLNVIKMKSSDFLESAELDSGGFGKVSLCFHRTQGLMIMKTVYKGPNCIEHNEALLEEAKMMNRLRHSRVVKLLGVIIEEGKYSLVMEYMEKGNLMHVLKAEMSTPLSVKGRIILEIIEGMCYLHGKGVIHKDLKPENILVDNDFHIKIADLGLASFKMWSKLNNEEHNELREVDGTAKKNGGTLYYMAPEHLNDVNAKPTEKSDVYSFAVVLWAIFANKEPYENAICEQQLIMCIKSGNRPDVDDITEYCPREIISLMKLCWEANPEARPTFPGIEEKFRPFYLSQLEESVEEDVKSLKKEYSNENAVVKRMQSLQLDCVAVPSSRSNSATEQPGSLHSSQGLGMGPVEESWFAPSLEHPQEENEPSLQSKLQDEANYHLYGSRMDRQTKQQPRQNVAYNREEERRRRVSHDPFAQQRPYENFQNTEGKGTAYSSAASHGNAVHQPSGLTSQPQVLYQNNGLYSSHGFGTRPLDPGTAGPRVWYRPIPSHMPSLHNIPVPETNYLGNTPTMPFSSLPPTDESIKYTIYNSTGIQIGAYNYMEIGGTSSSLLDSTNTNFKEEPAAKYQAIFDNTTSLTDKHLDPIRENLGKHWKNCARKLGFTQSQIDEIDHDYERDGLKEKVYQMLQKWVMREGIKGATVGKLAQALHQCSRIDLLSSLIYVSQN
Put plainly: Inhibition of RIP1 (unknown origin) using MBP as substrate preincubated for 15 mins followed by MBP/ATP mixture addition measured after 90 mins by ADP-Glo kinase assay. Put shortly: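 Recombinant RIP1 pre-incubated 15 min with compound or DMSO in 25 mM HEPES pH 7.2, 20 mM MgCl2, 12.5 mM MnCl2, 5 mM EGTA, 2 mM EDTA, 12.5 mM β-glycerol phosphate, 2 mM DTT. Reaction started with ATP (50 μM final) and MBP (20 μM final), run 90 min at room temperature. ADP-Glo luminescence read-out.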
A general note: ADP-Glo first removes unused ATP, then detects ADP through luciferase.

Data set [2] in a line: Intrinsic clearance in mouse liver microsomes assessed per mg protein in presence of NADPH by LC-MS/MS analysis. The class given is ADME, microsome. To be noted: read-out: CLH. (Liver microsomes are a subcellular fraction often used to study metabolism.)
The target of data set [3] is Receptor-interacting serine/threonine-protein kinase 3 (Homo sapiens) (UniProt Q9Y572). Briefly: Inhibition of TNFalpha/z-VAD-FMK-induced RIP3 phosphorylation at Ser-227 residue in human HT-29 cells by Western blot method. It is filed as cell-based. (In general: Immunoblotting shows a protein as a band on a membrane.)
Sequence of Receptor-interacting serine/threonine-protein kinase 3 (Homo sapiens) (Q9Y572 whole entry, looked up): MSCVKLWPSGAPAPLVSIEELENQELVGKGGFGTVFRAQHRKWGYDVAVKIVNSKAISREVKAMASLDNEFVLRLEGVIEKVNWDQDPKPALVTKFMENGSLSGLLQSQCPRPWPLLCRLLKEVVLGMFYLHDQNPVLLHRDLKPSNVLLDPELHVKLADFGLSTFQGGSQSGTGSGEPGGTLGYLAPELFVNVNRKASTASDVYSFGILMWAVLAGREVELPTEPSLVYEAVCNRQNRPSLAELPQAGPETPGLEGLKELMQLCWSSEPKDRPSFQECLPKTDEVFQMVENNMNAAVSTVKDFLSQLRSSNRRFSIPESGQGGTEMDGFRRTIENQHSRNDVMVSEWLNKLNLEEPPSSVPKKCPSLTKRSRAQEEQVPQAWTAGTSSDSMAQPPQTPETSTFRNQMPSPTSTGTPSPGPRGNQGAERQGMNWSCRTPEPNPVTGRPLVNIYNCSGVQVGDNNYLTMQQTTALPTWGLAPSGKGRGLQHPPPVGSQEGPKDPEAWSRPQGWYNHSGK
Data set [4] in a line: Half life in C57BL/6J mouse at 2 mg/kg, iv by LC-MS/MS analysis. To be noted: in vivo. It is filed as ADME, organism-based. Put shortly: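 C57BL/6 mice (n = 3) dosed IV, IP or PO; blood sampled by eye puncture at various time points; plasma levels by LC-MS/MS; parameters from individual animal data by non-compartmental analysis.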
Data set [5] relates to Mus musculus. Briefly: Protection against TNFalpha-induced mortality in ip dosed C57BL/6J mouse assessed as increase in survival rate pretreated for 17 mins followed by TNFalpha injection and subsequent compound treatment once in every 12 hrs measured every 30 mins up to 60 hrs post TNFalpha injection during compound dosing. The class given is functional, organism-based. Put shortly: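 C57BL/6 mice, 6-8 weeks, ~20 g, randomized (n = 6~10). Given 5.5 μg mTNFα (~0.25 mg/kg) IV in endotoxin-free PBS, 0.2 mL. Compound IP 17 min before TNFα: either once at 6 mg/kg or […], 1, 3 mg/kg then every 12 h; vehicle controls. Survival checked every 30 min to 60 h.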

Data set [6] relates to Mus musculus. Put plainly: Protection against TNFalpha-induced multiorgan damage in C57BL/6J mouse assessed as inhibition of TNFalpha-induced increase in IL-6 level at 0.3 to 3 mg/kg, ip pretreated for 17 mins followed by TNFalpha injection and subsequent compound treatment once in every 12 hrs measured after 12 hrs. It is filed as functional, organism-based. Put shortly: (§1)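 C57BL/6 mice given 4 μg mTNFα (~0.18 mg/kg) IV. Compound 0.3, 1, 3 mg/kg IP 17 min before and then every 12 h; vehicle controls. Blood taken 12 h and 24 h after TNFα. Assays: IL-6 and IL-1β; serum LDH, CK, AST, creatinine, BUN, amylase.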

Data set [7] concerns Mus musculus. Briefly: Protection against TNFalpha-induced multiorgan damage in C57BL/6J mouse assessed as inhibition of TNFalpha-induced increase in IL-1beta level at 0.3 to 3 mg/kg, ip pretreated for 17 mins followed by TNFalpha injection and subsequent compound treatment once in every 12 hrs measured after 12 hrs. The class given is functional, organism-based. Put shortly:
as §1

Data set [8] relates to Mus musculus. Briefly: Protection against TNFalpha-induced multiorgan damage in C57BL/6J mouse assessed as serum LDH level at 0.3 to 3 mg/kg, ip pretreated for 17 mins followed by TNFalpha injection and subsequent compound treatment once in every 12 hrs measured 24 hrs post TNFalpha injection. The class given is functional, organism-based. Put shortly: as §1
Data set [9] has as its system Mus musculus. Put plainly: Protection against TNFalpha-induced multiorgan damage in C57BL/6J mouse assessed as serum AST level at 0.3 to 3 mg/kg, ip pretreated for 17 mins followed by TNFalpha injection and subsequent compound treatment once in every 12 hrs measured 24 hrs post TNFalpha injection. It is filed as functional, organism-based. Put shortly: as §1
Data set [10] deals with Mus musculus. Put plainly: Protection against TNFalpha-induced multiorgan damage in C57BL/6J mouse assessed as blood urea nitrogen level at 0.3 to 3 mg/kg, ip pretreated for 17 mins followed by TNFalpha injection and subsequent compound treatment once in every 12 hrs measured 24 hrs post TNFalpha injection. It is filed as functional, organism-based. Put shortly: as §1
In data set [11] the test system is Mus musculus. Briefly: Protection against TNFalpha-induced thymus damage in C57BL/6J mouse assessed as reduction in macrophages infiltration at 0.3 to 3 mg/kg, ip pretreated for 17 mins followed by TNFalpha injection and subsequent compound treatment once in every 12 hrs measured 24 hrs post TNFalpha injection by hematoxylin and eosin staining based assay. It is filed as functional, organism-based. Put shortly: (§2)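 Mice given mTNFα IV; compound 0.3, 1, 3 mg/kg IP 17 min before and every 12 h. Killed 24 h post-TNFα. Organs fixed 24 h in 10% neutral buffered formalin, paraffin-embedded, 5-μm sections, H&E stained; ×200, at least three mice each.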

In data set [12] the test system is Mus musculus. Briefly: Protection against TNFalpha-induced myocardium damage in C57BL/6J mouse at 0.3 to 3 mg/kg, ip pretreated for 17 mins followed by TNFalpha injection and subsequent compound treatment once in every 12 hrs measured 24 hrs post TNFalpha injection by hematoxylin and eosin staining based assay. The class given is functional, organism-based. Put shortly:
as §2

In data set [13] the test system is Mus musculus. Put plainly: Protection against TNFalpha-induced pancreas damage in C57BL/6J mouse at 0.3 to 3 mg/kg, ip pretreated for 17 mins followed by TNFalpha injection and subsequent compound treatment once in every 12 hrs measured 24 hrs post TNFalpha injection by hematoxylin and eosin staining based assay. It is filed as functional, organism-based. Put shortly:
as §2

For another data set, the target named is Cytochrome P450 2C19 (Homo sapiens, UniProt P33261). Put plainly: Inhibition of CYP2C19 (unknown origin). It is filed as ADME.
Sequence of Cytochrome P450 2C19 (P33261 whole entry): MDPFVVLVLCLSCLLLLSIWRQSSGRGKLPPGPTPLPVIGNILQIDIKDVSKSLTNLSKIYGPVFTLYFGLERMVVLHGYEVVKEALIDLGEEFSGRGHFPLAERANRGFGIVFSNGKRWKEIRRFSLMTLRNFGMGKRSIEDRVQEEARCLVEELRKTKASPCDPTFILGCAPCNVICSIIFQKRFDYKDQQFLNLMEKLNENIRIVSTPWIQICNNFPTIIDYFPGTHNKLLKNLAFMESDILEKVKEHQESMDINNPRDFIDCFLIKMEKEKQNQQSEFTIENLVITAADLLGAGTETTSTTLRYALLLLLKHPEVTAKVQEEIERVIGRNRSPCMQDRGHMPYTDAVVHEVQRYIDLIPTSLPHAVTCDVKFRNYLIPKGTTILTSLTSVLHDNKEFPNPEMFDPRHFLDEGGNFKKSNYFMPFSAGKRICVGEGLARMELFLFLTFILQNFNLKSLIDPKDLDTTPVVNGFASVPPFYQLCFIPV
In a further data set the target is Cytochrome P450 2C9 (Homo sapiens, UniProt P11712). Briefly: Inhibition of CYP2C9 (unknown origin). It is filed as ADME.
Sequence of Cytochrome P450 2C9 (P11712 whole entry): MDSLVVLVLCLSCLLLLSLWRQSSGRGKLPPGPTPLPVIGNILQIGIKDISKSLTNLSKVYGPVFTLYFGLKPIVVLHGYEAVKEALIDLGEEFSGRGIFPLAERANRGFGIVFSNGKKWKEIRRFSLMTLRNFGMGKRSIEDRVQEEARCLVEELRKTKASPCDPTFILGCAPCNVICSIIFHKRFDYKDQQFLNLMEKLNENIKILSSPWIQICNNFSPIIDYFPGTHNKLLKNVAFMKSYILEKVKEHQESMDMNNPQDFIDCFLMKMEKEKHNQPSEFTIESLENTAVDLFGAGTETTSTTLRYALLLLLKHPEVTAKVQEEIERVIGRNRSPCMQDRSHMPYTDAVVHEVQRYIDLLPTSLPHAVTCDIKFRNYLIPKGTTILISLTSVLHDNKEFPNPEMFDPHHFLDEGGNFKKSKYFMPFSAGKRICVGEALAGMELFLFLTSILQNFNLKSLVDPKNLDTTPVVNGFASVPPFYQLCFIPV
The nature of data set [14]: Apparent permeability from basolateral to apical side in MDCK cells harboring MDR1. It is filed as ADME, cell-based, Canis lupus familiaris. To be noted: dog. Summed up:
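Permeability measured in MDCK-MDR1 cell monolayers in both directions, apical-to-basolateral and basolateral-to-apical; efflux ratio derived from the two Papp values.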

The nature of data set [15]: Efflux ratio of apparent permeability in MDCK cells harboring MDR1. Conditions: dog. It is filed as ADME, cell-based, Canis lupus familiaris.

SMILES strings stand for the structures. pIC50: −log10 of the molar value. Activity calls are given as the source filed them.

The values that follow come from ChEMBL document CHEMBL3992509, “Discovery of a Highly Potent, Selective, and Metabolically Stable Inhibitor of Receptor-Interacting Protein 1 (RIP1) for the Treatment of Systemic Inflammatory Response Syndrome” (J Med Chem, 2017).

In the case of `CCC(C)(C)C(=O)N(O)Cc1ccccc1`, the pIC50 in data set [1] is 7.89; on Cytochrome P450 2C19 it was less than 4.30; on Cytochrome P450 2C9, less than 4.30. Also, in [2], the microsomal CLint was determined as 19.5 µL/min/mg. Further, the inhibition entry (in data set [3]; in the data set with Mus musculus [6]; with Mus musculus [7]) was “Active” throughout. The molecule also gave a half-life in [4] of 3.1 h. Besides, the Activity entry in the data set on Mus musculus [5] is “Dose-dependent effect”. The outcome in the data set on Mus musculus [8], in the data set on Mus musculus [9], in the data set with Mus musculus [10], with Mus musculus [11], with Mus musculus [12] and in the data set on Mus musculus [13] was Active. For the same molecule, in data set [14], the basolateral-to-apical permeability (Papp B→A) is greater than 30 ×10⁻⁶ cm/s. In data set [15], the efflux ratio is 0.87.

A word on the pIC50: it is the IC50 on a negative log10 scale, so that one unit is a factor of ten. One may read the half-life as the time needed for the level to fall by half in the phase considered. Read a high half-life as slow loss. In general, Papp B→A refers to how fast a substance crosses the layer from the basolateral side. Broadly, the efflux ratio is the permeability from basolateral to apical divided by that in the opposite direction, in the common usage.
